ChEMBL document CHEMBL5303300, “EUbOPEN Chemogenomics Library - Multiplex” (2023)
“And” between values parts separate entries of the source, which are not always exact repeats. Equal values may be shown once.

Test system: Fibroblast
Assay: Multiplex assay against human fibroblast
Assay type: toxicity, cell-based
Details: number of replicates 2
Method in brief: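 Hoechst33342, BioTracker Green Microtubule Cytoskeleton Dye, MitoTracker Red and Annexin V Alexa Fluor 680 were added to live cells at seeding, and imaging on a CQ1 microscope at 37°C and 5% CO2 followed compound addition. Gating by CellPathfinder machine learning separated cells into Hoechst high-intensity objects or normal cells, then normal cells into healthy, pyknosed or fragmented nuclei, then pyknosed cells into mitotic or apoptotic. Per cents of healthy-nucleus cells are reported for the tubulin, mitochondrial-mass and membrane-permeability phenotypes.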

[1] = 12 h, 1 µM, compound concentration 1 uM
[2] = 12 h, 10 µM, compound concentration 10 uM
[3] = 24 h, 1 µM, compound concentration 1 uM
[4] = 24 h, 10 µM, compound concentration 10 uM
[5] = 48 h, 1 µM, compound concentration 1 uM
[6] = 48 h, 10 µM, compound concentration 10 uM

COc1ccccc1-c1cc(Nc2cccc(CS(N)(=O)=O)c2)ncn1 was tested. Which “Population Apoptotic (%)” value [1] did it give?
Its value is 36% and 33%.

What about the “Population Fragmented Nuclei (%)” value [1] of the same compound?
Its value is 4% and 7%.

And the “Population Healthy Nuclei (%)” value [1]?
The value was 78% and 68%.

And the “Population Hoechst High Intensity Objects (%)” value [1]?
Its value is 0%.

What about the “Population Membrane Permeable-Phenotype (%)” value [1] of the same compound?
Its value is 8% and 2%.

What about the “Population Mitochondria Different-Phenotype (%)” value [1] of the same compound?
Its value is 1% and 0%.

And the “Population Mitotic Cells (%)” value [1]?
The value was 63% and 66%.

What about the “Population Normal (%)” value [1] of the same compound?
The value was 100% and 99%.

And the “Population Pyknosed Nuclei (%)” value [1]?
The value was 16% and 24%.

And the “Population Tubulin-Different-Phenotype (%)” value [1]?
The value was 13% and 7%.

And the “Total Cell Count” value [1]?
The value was 202 and 230.

And the “Population Apoptotic (%)” value [2]?
Its value is 46% and 42%.

And the “Population Fragmented Nuclei (%)” value [2]?
The value was 4% and 7%.

What about the “Population Healthy Nuclei (%)” value [2] of the same compound?
The value was 77% and 71%.

What about the “Population Hoechst High Intensity Objects (%)” value [2] of the same compound?
The value was 0%.

What about the “Population Membrane Permeable-Phenotype (%)” value [2] of the same compound?
Its value is 7% and 5%.

And the “Population Mitochondria Different-Phenotype (%)” value [2]?
The value was 0% and 1%.

What about the “Population Mitotic Cells (%)” value [2] of the same compound?
Its value is 53% and 57%.

What about the “Population Normal (%)” value [2] of the same compound?
The value was 100% and 99%.

And the “Population Pyknosed Nuclei (%)” value [2]?
Its value is 17% and 21%.

What about the “Population Tubulin-Different-Phenotype (%)” value [2] of the same compound?
Its value is 17% and 19%.

And the “Total Cell Count” value [2]?
The value was 181 and 214.

What about the “Population Apoptotic (%)” value [3] of the same compound?
Its value is 41% and 49%.

What about the “Population Fragmented Nuclei (%)” value [3] of the same compound?
Its value is 6% and 10%.

And the “Population Healthy Nuclei (%)” value [3]?
Its value is 75% and 64%.

What about the “Population Hoechst High Intensity Objects (%)” value [3] of the same compound?
The value was 0%.

What about the “Population Membrane Permeable-Phenotype (%)” value [3] of the same compound?
Its value is 5% and 7%.

What about the “Population Mitochondria Different-Phenotype (%)” value [3] of the same compound?
The value was 2% and 0%.

And the “Population Mitotic Cells (%)” value [3]?
Its value is 58% and 50%.

And the “Population Normal (%)” value [3]?
Its value is 100% and 99%.

What about the “Population Pyknosed Nuclei (%)” value [3] of the same compound?
The value was 18% and 25%.

And the “Population Tubulin-Different-Phenotype (%)” value [3]?
Its value is 15% and 12%.

What about the “Total Cell Count” value [3] of the same compound?
Its value is 194 and 245.

And the “Population Apoptotic (%)” value [4]?
The value was 61% and 55%.

What about the “Population Fragmented Nuclei (%)” value [4] of the same compound?
Its value is 10% and 9%.

And the “Population Healthy Nuclei (%)” value [4]?
The value was 76% and 68%.

What about the “Population Hoechst High Intensity Objects (%)” value [4] of the same compound?
The value was 0%.

And the “Population Membrane Permeable-Phenotype (%)” value [4]?
Its value is 1%.

What about the “Population Mitochondria Different-Phenotype (%)” value [4] of the same compound?
Its value is 3% and 4%.

What about the “Population Mitotic Cells (%)” value [4] of the same compound?
The value was 38% and 44%.

What about the “Population Normal (%)” value [4] of the same compound?
Its value is 100%.

What about the “Population Pyknosed Nuclei (%)” value [4] of the same compound?
Its value is 12% and 21%.

And the “Population Tubulin-Different-Phenotype (%)” value [4]?
The value was 18% and 15%.

What about the “Total Cell Count” value [4] of the same compound?
Its value is 202 and 214.

What about the “Population Apoptotic (%)” value [5] of the same compound?
Its value is 66% and 56%.

What about the “Population Fragmented Nuclei (%)” value [5] of the same compound?
Its value is 5% and 14%.

What about the “Population Healthy Nuclei (%)” value [5] of the same compound?
The value was 78% and 67%.

And the “Population Hoechst High Intensity Objects (%)” value [5]?
The value was 0%.

And the “Population Membrane Permeable-Phenotype (%)” value [5]?
The value was 4% and 6%.

What about the “Population Mitochondria Different-Phenotype (%)” value [5] of the same compound?
Its value is 0%.

And the “Population Mitotic Cells (%)” value [5]?
The value was 33% and 43%.

And the “Population Normal (%)” value [5]?
Its value is 99%.

And the “Population Pyknosed Nuclei (%)” value [5]?
Its value is 15% and 18%.

What about the “Population Tubulin-Different-Phenotype (%)” value [5] of the same compound?
Its value is 8% and 5%.

What about the “Total Cell Count” value [5] of the same compound?
The value was 192 and 250.

What about the “Population Apoptotic (%)” value [6] of the same compound?
Its value is 78% and 80%.

What about the “Population Fragmented Nuclei (%)” value [6] of the same compound?
The value was 9%.

And the “Population Healthy Nuclei (%)” value [6]?
The value was 83% and 74%.

What about the “Population Hoechst High Intensity Objects (%)” value [6] of the same compound?
Its value is 0%.

What about the “Population Membrane Permeable-Phenotype (%)” value [6] of the same compound?
Its value is 3% and 9%.

And the “Population Mitochondria Different-Phenotype (%)” value [6]?
Its value is 1%.

And the “Population Mitotic Cells (%)” value [6]?
Its value is 21% and 20%.

And the “Population Normal (%)” value [6]?
The value was 100%.

And the “Population Pyknosed Nuclei (%)” value [6]?
Its value is 6% and 16%.

What about the “Population Tubulin-Different-Phenotype (%)” value [6] of the same compound?
The value was 16% and 26%.

What about the “Total Cell Count” value [6] of the same compound?
Its value is 203 and 209.

How did the “Population Apoptotic (%)” value [1] turn out when CNS(=O)(=O)c1ccc(N(C)C)c(Nc2ncnc3cc(OC)c(OC)cc23)c1 was run?
Its value is 40% and 34%.

And the “Population Fragmented Nuclei (%)” value [1]?
Its value is 11% and 10%.

And the “Population Healthy Nuclei (%)” value [1]?
Its value is 55% and 63%.

And the “Population Hoechst High Intensity Objects (%)” value [1]?
Its value is 0%.

What about the “Population Membrane Permeable-Phenotype (%)” value [1] of the same compound?
Its value is 4% and 6%.

What about the “Population Mitochondria Different-Phenotype (%)” value [1] of the same compound?
The value was 0%.

What about the “Population Mitotic Cells (%)” value [1] of the same compound?
Its value is 60% and 65%.

What about the “Population Normal (%)” value [1] of the same compound?
Its value is 100%.

What about the “Population Pyknosed Nuclei (%)” value [1] of the same compound?
The value was 33% and 26%.

And the “Population Tubulin-Different-Phenotype (%)” value [1]?
The value was 9% and 6%.

What about the “Total Cell Count” value [1] of the same compound?
Its value is 136 and 169.

And the “Population Apoptotic (%)” value [2]?
The value was 41% and 28%.

And the “Population Fragmented Nuclei (%)” value [2]?
Its value is 13% and 8%.

What about the “Population Healthy Nuclei (%)” value [2] of the same compound?
Its value is 61% and 67%.

What about the “Population Hoechst High Intensity Objects (%)” value [2] of the same compound?
The value was 0%.

What about the “Population Membrane Permeable-Phenotype (%)” value [2] of the same compound?
Its value is 4% and 6%.

What about the “Population Mitochondria Different-Phenotype (%)” value [2] of the same compound?
Its value is 1%.

And the “Population Mitotic Cells (%)” value [2]?
The value was 58% and 71%.

What about the “Population Normal (%)” value [2] of the same compound?
Its value is 99% and 100%.

And the “Population Pyknosed Nuclei (%)” value [2]?
Its value is 24% and 23%.

And the “Population Tubulin-Different-Phenotype (%)” value [2]?
The value was 22% and 16%.

And the “Total Cell Count” value [2]?
Its value is 206 and 246.

What about the “Population Apoptotic (%)” value [3] of the same compound?
The value was 37% and 46%.

What about the “Population Fragmented Nuclei (%)” value [3] of the same compound?
The value was 11% and 13%.

And the “Population Healthy Nuclei (%)” value [3]?
Its value is 54% and 60%.

And the “Population Hoechst High Intensity Objects (%)” value [3]?
Its value is 0%.

What about the “Population Membrane Permeable-Phenotype (%)” value [3] of the same compound?
The value was 2% and 8%.

And the “Population Mitochondria Different-Phenotype (%)” value [3]?
Its value is 0% and 2%.

What about the “Population Mitotic Cells (%)” value [3] of the same compound?
Its value is 62% and 53%.

What about the “Population Normal (%)” value [3] of the same compound?
Its value is 99%.

And the “Population Pyknosed Nuclei (%)” value [3]?
Its value is 33% and 25%.

What about the “Population Tubulin-Different-Phenotype (%)” value [3] of the same compound?
The value was 8% and 10%.

And the “Total Cell Count” value [3]?
The value was 136 and 162.

And the “Population Apoptotic (%)” value [4]?
Its value is 56% and 43%.

What about the “Population Fragmented Nuclei (%)” value [4] of the same compound?
Its value is 11% and 10%.

What about the “Population Healthy Nuclei (%)” value [4] of the same compound?
The value was 66% and 71%.

And the “Population Hoechst High Intensity Objects (%)” value [4]?
Its value is 0%.

What about the “Population Membrane Permeable-Phenotype (%)” value [4] of the same compound?
The value was 7% and 2%.

And the “Population Mitochondria Different-Phenotype (%)” value [4]?
Its value is 2%.

And the “Population Mitotic Cells (%)” value [4]?
Its value is 43% and 56%.

What about the “Population Normal (%)” value [4] of the same compound?
Its value is 100% and 99%.

What about the “Population Pyknosed Nuclei (%)” value [4] of the same compound?
Its value is 22% and 17%.

And the “Population Tubulin-Different-Phenotype (%)” value [4]?
Its value is 20% and 12%.

What about the “Total Cell Count” value [4] of the same compound?
Its value is 207 and 220.

What about the “Population Apoptotic (%)” value [5] of the same compound?
The value was 53% and 68%.

And the “Population Fragmented Nuclei (%)” value [5]?
Its value is 20% and 18%.

What about the “Population Healthy Nuclei (%)” value [5] of the same compound?
Its value is 59% and 65%.

What about the “Population Hoechst High Intensity Objects (%)” value [5] of the same compound?
Its value is 0%.

And the “Population Membrane Permeable-Phenotype (%)” value [5]?
Its value is 10% and 7%.

What about the “Population Mitochondria Different-Phenotype (%)” value [5] of the same compound?
The value was 1%.

And the “Population Mitotic Cells (%)” value [5]?
Its value is 46% and 31%.

What about the “Population Normal (%)” value [5] of the same compound?
The value was 99% and 100%.

And the “Population Pyknosed Nuclei (%)” value [5]?
Its value is 19% and 15%.

What about the “Population Tubulin-Different-Phenotype (%)” value [5] of the same compound?
Its value is 15% and 8%.

And the “Total Cell Count” value [5]?
The value was 154 and 185.

And the “Population Apoptotic (%)” value [6]?
Its value is 62% and 75%.

And the “Population Fragmented Nuclei (%)” value [6]?
The value was 17% and 14%.

And the “Population Healthy Nuclei (%)” value [6]?
Its value is 68% and 78%.

What about the “Population Hoechst High Intensity Objects (%)” value [6] of the same compound?
Its value is 0%.

What about the “Population Membrane Permeable-Phenotype (%)” value [6] of the same compound?
Its value is 6% and 3%.

What about the “Population Mitochondria Different-Phenotype (%)” value [6] of the same compound?
Its value is 2% and 3%.

What about the “Population Mitotic Cells (%)” value [6] of the same compound?
The value was 37% and 25%.

And the “Population Normal (%)” value [6]?
Its value is 99% and 100%.

What about the “Population Pyknosed Nuclei (%)” value [6] of the same compound?
The value was 14% and 7%.

And the “Population Tubulin-Different-Phenotype (%)” value [6]?
The value was 12% and 11%.

And the “Total Cell Count” value [6]?
The value was 193 and 207.
